From ChEMBL document CHEMBL4257484, “Membrane-active antimicrobial poly(amino-modified alkyl) β-cyclodextrins synthesized via click reactions” (Medchemcomm, 2018)
Values after ≈ are worked out from the molar mass of the structure shown.

How the values were obtained:
Staphylococcus aureus [1] = assay: Induction of membrane disruption in methicillin-sensitive Staphylococcus aureus FDA 209P assessed as increase in K+ efflux after 30 mins; assay type: functional; conditions: 0.5 h, read-out: ED50 (the source's name)
Outline: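 S. aureus washed twice and suspended at 2 × 10^9 cells per cm3 in 100 mM choline chloride/50 mM Mops-Tris, pH 7.2, then exposed to compound at 37 °C for 30 min. Released K+ was measured in the centrifuged supernatant with a K+-selective electrode. Melittin (10 µM) defined 100% efflux, and ED50 is the concentration giving 50% efflux.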

Staphylococcus aureus [2] = assay: Induction of membrane disruption in methicillin-sensitive Staphylococcus aureus FDA 209P assessed as increase in K+ efflux at 10 uM after 30 mins relative to control; assay type: functional
Outline: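 S. aureus suspension (2 × 10^9 cells per cm3, 100 mM choline chloride/50 mM Mops-Tris, pH 7.2) treated with CD at 37 °C for 30 min, then centrifuged. K+ released into the supernatant was read with a K+-selective electrode. Efflux is expressed relative to 10 µM melittin, which sets 100%.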

Staphylococcus aureus [3] = assay: Antibacterial activity against Staphylococcus aureus FDA 209P assessed as decrease in cell viability after 30 mins by colony counting method; assay type: functional; conditions: 0.5 h
Outline: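 S. aureus washed twice and suspended at 2 × 10^9 cells per cm3 in 100 mM choline chloride/50 mM Mops-Tris, pH 7.2. Exposed to CD at 37 °C for 30 min. An aliquot was diluted in physiological saline, plated on polypeptone/yeast extract/NaCl agar and incubated overnight at 37 °C. Viability was taken from colony counts; LC50 is the concentration giving 50% viability.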

[4] = Hemolytic activity in rabbit RBC at 5 uM after 20 mins relative to control; assay type: ADME, cell-based, Oryctolagus cuniculus, Erythrocyte; conditions: rabbit red blood cells (erythrocytes), read-out: Activity
Outline: (§1)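 Rabbit erythrocytes suspended in 150 mM NaCl/10 mM Hepes-NaOH, pH 7.4, at 0.5% hematocrit (final) and incubated with compound at 37 °C. The table footnote gives 20 min; the methods section gives 30 min. Hemolysis was read as absorbance at 540 nm, with 50 µM lysolecithin defining 100% hemolysis.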

Enterococcus faecium = assay: Antibacterial activity against drug-resistant Enterococcus faecium MS29120 after 18 to 20 hrs by agar dilution method; assay type: functional
Outline: (§2)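 Agar dilution per CLSI. Overnight broth cultures were diluted 100-fold, and one loopful (about 10^5 to 10^4 CFU) was spotted onto agar plates containing the CD. Growth was scored after 18–20 h at 37 °C. MIC values are in µM.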

[5] = Hemolytic activity in rabbit RBC at 1 uM after 20 mins relative to control; assay type: ADME, cell-based, Oryctolagus cuniculus, Erythrocyte; conditions: rabbit red blood cells (erythrocytes), read-out: Activity; outline: as §1
[6] = Hemolytic activity in rabbit RBC at 2 uM after 20 mins relative to control; assay type: ADME, cell-based, Oryctolagus cuniculus, Erythrocyte; conditions: rabbit red blood cells (erythrocytes), read-out: Activity; outline: as §1
Streptococcus agalactiae = assay: Antibacterial activity against drug-resistant Streptococcus agalactiae B1 after 18 to 20 hrs by agar dilution method; assay type: functional; outline: as §2
[7] = Hemolytic activity in rabbit RBC at 20 uM after 20 mins relative to control; assay type: ADME, cell-based, Oryctolagus cuniculus, Erythrocyte; conditions: rabbit red blood cells (erythrocytes), read-out: Activity; outline: as §1
Pseudomonas aeruginosa = assay: Antibacterial activity against drug-sensitive Pseudomonas aeruginosa PAO1 after 20 hrs by liquid microdilution method; assay type: functional; conditions: PAO1, 20 h
Outline: (§3)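 Two-fold serial dilutions of compound in Mueller–Hinton broth, inoculated with 1 × 10^4 cells and cultured at 37 °C for 20 h in microtiter wells.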

Staphylococcus aureus [8] = assay: Antibacterial activity against methicillin-sensitive Staphylococcus aureus FDA 209P after 20 hrs by liquid microdilution method; assay type: functional; outline: as §3
Salmonella typhimurium = assay: Antibacterial activity against drug-sensitive Salmonella typhimurium LT2 after 20 hrs by liquid microdilution method; assay type: functional, Salmonella enterica subsp. enterica serovar Typhimurium; conditions: Salmonella enterica, LT2, 20 h; outline: as §3
Bacillus subtilis = assay: Antibacterial activity against drug-sensitive Bacillus subtilis 168 after 20 hrs by liquid microdilution method; assay type: functional; conditions: subsp. subtilis str. 168, 20 h; outline: as §3
Enterococcus faecalis [9] = assay: Antibacterial activity against vancomycin-resistant Enterococcus faecalis MS29016 after 18 to 20 hrs by agar dilution method; assay type: functional; outline: as §2
Escherichia coli = assay: Antibacterial activity against drug-sensitive Escherichia coli K-12 W3110 after 20 hrs by liquid microdilution method; assay type: functional; conditions: K-12 substr. W3110, 20 h; outline: as §3
Enterococcus faecalis [10] = assay: Antibacterial activity against drug-resistant Enterococcus faecalis MS29030 after 18 to 20 hrs by agar dilution method; assay type: functional; outline: as §2
Staphylococcus aureus [11] = assay: Antibacterial activity against methicillin-resistant Staphylococcus aureus MS29202 after 18 to 20 hrs by agar dilution method; assay type: functional; outline: as §2
[12] = Lipophilicity, log P of the compound; assay type: physicochemical; conditions: octanol/water
Erythrocyte = assay: Hemolytic activity in rabbit RBC at 50 uM after 20 mins relative to control; assay type: ADME, cell-based, Oryctolagus cuniculus; conditions: erythrocyte, 20 min, 50 µM; outline: as §1
[13] = Hemolytic activity in rabbit RBC at 10 uM after 20 mins relative to control; assay type: ADME, cell-based, Oryctolagus cuniculus, Erythrocyte; conditions: rabbit red blood cells (erythrocytes), read-out: Activity; outline: as §1

SMILES: CC[C@H](C)[C@H](NC(=O)CN)C(=O)NCC(=O)N[C@@H](C)C(=O)N[C@H](C(=O)N[C@@H](CC(C)C)C(=O)N[C@@H](CCCCN)C(=O)N[C@H](C(=O)N[C@@H](CC(C)C)C(=O)N[C@H](C(=O)N[C@H](C(=O)NCC(=O)N[C@@H](CC(C)C)C(=O)N1CCC[C@H]1C(=O)N[C@@H](C)C(=O)N[C@@H](CC(C)C)C(=O)N[C@H](C(=O)N[C@@H](CO)C(=O)N[C@@H](Cc1c[nH]c2ccccc12)C(=O)N[C@H](C(=O)N[C@@H](CCCCN)C(=O)N[C@@H](CCCNC(=N)N)C(=O)N[C@@H](CCCCN)C(=O)N[C@@H](CCCNC(=N)N)C(=O)N[C@@H](CCC(N)=O)C(=O)N[C@@H](CCC(N)=O)C(N)=O)[C@@H](C)CC)[C@@H](C)CC)[C@@H](C)O)[C@@H](C)O)C(C)C)C(C)C [MELITTIN]
- EC50 (Staphylococcus aureus [1]): 0.2 to 0.5 µM
- Activity (Staphylococcus aureus [2]): 100%
- LC50 (Staphylococcus aureus [3]): 0.2 to 0.5 µM

SMILES: CCCCCCCNCc1cn(C[C@H]2O[C@@H]3O[C@H]4[C@H](O)[C@@H](O)[C@@H](O[C@H]5[C@H](O)[C@@H](O)[C@@H](O[C@H]6[C@H](O)[C@@H](O)[C@@H](O[C@H]7[C@H](O)[C@@H](O)[C@@H](O[C@H]8[C@H](O)[C@@H](O)[C@@H](O[C@H]9[C@H](O)[C@@H](O)[C@@H](O[C@H]2[C@H](O)[C@H]3O)O[C@@H]9Cn2cc(CNCCCCCCC)nn2)O[C@@H]8Cn2cc(CNCCCCCCC)nn2)O[C@@H]7Cn2cc(CNCCCCCCC)nn2)O[C@@H]6Cn2cc(CNCCCCCCC)nn2)O[C@@H]5Cn2cc(CNCCCCCCC)nn2)O[C@@H]4Cn2cc(CNCCCCCCC)nn2)nn1
- hemolysis at 20 min, 5 µM [4]: 85%
- EC50 (Staphylococcus aureus [1]): 30 µM
- MIC (Enterococcus faecium): > 40 µM
- hemolysis at 20 min, 1 µM [5]: 9%
- hemolysis at 20 min, 2 µM [6]: 39%
- MIC (Streptococcus agalactiae): > 40 µM
- hemolysis at 20 min, 20 µM [7]: 116%
- MIC (Pseudomonas aeruginosa): 40 µM (≈ 95.3 µg/mL)
- MIC (Staphylococcus aureus [8]): 5 to 40 µM (≈ 11.9 to 95.3 µg/mL)
- MIC (Salmonella typhimurium): 20 µM (≈ 47.7 µg/mL)
- MIC (Bacillus subtilis): 5 µM (≈ 11.9 µg/mL)
- MIC (Enterococcus faecalis [9]): > 40 µM
- MIC (Escherichia coli): 20 µM (≈ 47.7 µg/mL)
- MIC (Enterococcus faecalis [10]): > 40 µM
- MIC (Staphylococcus aureus [11]): > 40 µM
- logP [12]: 0.36
- Activity (Erythrocyte): 137%
- LC50 (Staphylococcus aureus [3]): 15 µM
- hemolysis at 20 min, 10 µM [13]: 110%
